Experimental data taken from ChEMBL document CHEMBL1806374, “Synthesis, characterization and cytotoxicity of some novel 1,3-disubstituted-2,3-dihydro-2-iminobenzimidazoles” (Eur J Med Chem, 2011).
One block for each molecule: values may come before it.

What was measured:
[1] = Antiproliferative activity against at human Splenocytes after 24 hrs by MTS assay; assay type: cell-based; conditions: Splenocyte
Procedure, shortened: (§1)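 Cells were seeded at 2 × 10⁴ per well. After 24 h the monolayers were washed and overlaid with medium containing compound, from a 0.5 mg/ml DMSO stock diluted 1:10 to 1:10 000. Untreated medium served as control. After 24 h, MTS was added for 2 h at 37 °C in 5% CO2, and A490 was read. Viability was expressed as % of control, averaged over three independent assays, and IC50/EC50 were taken from the plotted curves.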

HT-29 [2] = test: Antiproliferative activity against human HT-29 cells after 24 hrs by MTS assay; assay type: functional, cell-based; conditions: HT-29, 24 h; procedure, shortened: as §1
MDA-MB-231 [3] = test: Cytotoxicity against human MDA-MB-231 cells after 24 hrs by MTS assay; assay type: functional, cell-based; conditions: MDA-MB-231, 24 h; procedure, shortened: as §1
MDA-MB-231 [4] = test: Antiproliferative activity against human MDA-MB-231 cells after 24 hrs by MTS assay; assay type: functional, cell-based; conditions: MDA-MB-231, 24 h; procedure, shortened: as §1
HT-29 [5] = test: Cytotoxicity against human HT-29 cells after 24 hrs by MTS assay; assay type: functional, cell-based; conditions: HT-29, 24 h; procedure, shortened: as §1
[6] = Cytotoxicity against human Splenocytes after 24 hrs by MTS assay; assay type: cell-based; conditions: Splenocyte; procedure, shortened: as §1

Structure (SMILES): N=c1n(CCCc2ccccc2)c2ccccc2n1CCCc1ccccc1
- EC50 [1]: 14.1 nM
- EC50 (MDA-MB-231 [4]): 1.39 nM
- IC50 (HT-29 [5]): 9.26 nM

Structure (SMILES): CCOC(=O)C(C)N1C2=NC(=O)C(C)N2c2ccccc21 (stereo not drawn)
- EC50 [1]: 0.542 nM
- EC50 (MDA-MB-231 [4]): 2.02 nM
- EC50 (HT-29 [2]): 5.68 nM

Structure (SMILES): N=c1n(CC(=O)NCCCN)c2ccccc2n1CC(=O)NCCCN
- EC50 [1]: 0.05 nM
- IC50 (HT-29 [5]): 0.56 nM
- IC50 (MDA-MB-231 [3]): 0.123 nM

Structure (SMILES): CN1CCN(C(=O)Cn2c(=N)n(CC(=O)N3CCN(C)CC3)c3ccccc32)CC1
- EC50 (MDA-MB-231 [4]): 1.59 nM
- IC50 [6]: 1.38 nM
- IC50 (HT-29 [5]): 0.013 nM

Now from value to molecule, other results behind:

- EC50 (HT-29 [2]): 2.37 nM
Structure (SMILES): CCOC(=O)Cn1c(=N)n(CC(=O)OCC)c2ccccc21
- EC50 [1]: 14.3 nM
- IC50 (MDA-MB-231 [3]): 1.15 nM

- EC50 (HT-29 [2]): 0.205 nM
Structure (SMILES): N=c1n(CC(=O)NCc2ccccc2)c2ccccc2n1CC(=O)NCc1ccccc1
- EC50 [1]: 7.74 nM
- IC50 (MDA-MB-231 [3]): 1.65 nM

- EC50 (HT-29 [2]): 4.3 nM
Structure (SMILES): N=c1n(CC(=O)N/N=C/c2ccc(F)cc2)c2ccccc2n1CC(=O)N/N=C/c1ccc(F)cc1
- EC50 [1]: 16.9 nM

- EC50 (MDA-MB-231 [4]): 0.002 nM
- EC50 (HT-29 [2]): 3.51 nM
Structure (SMILES): N=c1n(CC(=O)N/N=C/c2cccc(F)c2)c2ccccc2n1CC(=O)N/N=C/c1cccc(F)c1
- EC50 [1]: 11 nM
